# Source: PubChem BioAssay
# An excerpt weighted towards active compounds, which were near 2.3% of everything screened.
# OXTR agonist = human OXTR agonism; activation, % at 3 µM; P30559; 320,000 compounds, 0.32% hits; CHO-OTR cells, Fluo-8 calcium fluorescence; normalized: DMSO 0%, oxytocin 100%;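 active = activation above the mean of all tested compounds plus 3 SD, cutoff set per screening run, cut at about 20% in these data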;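 note: peak over basal fluorescence ratio from a 100 s FLIPR kinetic read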
# Target sequence (P30559 whole entry, looked up): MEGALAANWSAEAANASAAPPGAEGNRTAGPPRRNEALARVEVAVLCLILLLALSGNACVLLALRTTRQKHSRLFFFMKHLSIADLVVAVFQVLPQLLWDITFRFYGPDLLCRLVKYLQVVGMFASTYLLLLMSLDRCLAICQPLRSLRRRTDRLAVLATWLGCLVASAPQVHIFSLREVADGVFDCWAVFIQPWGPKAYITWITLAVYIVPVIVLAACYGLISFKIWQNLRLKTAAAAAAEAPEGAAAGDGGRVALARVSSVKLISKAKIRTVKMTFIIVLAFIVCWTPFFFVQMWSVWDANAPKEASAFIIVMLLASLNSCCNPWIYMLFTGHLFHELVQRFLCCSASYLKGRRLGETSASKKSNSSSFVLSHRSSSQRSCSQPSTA
# V1aR counter = V1a receptor agonism, counter-screen for OXTR agonists; P37288; CHO-V1R cells, Fluo-8 calcium fluorescence, agonist mode; 0% DMSO, 100% 3 nM vasopressin; activation, % at 3 µM; 320,000 compounds, 0.25% hits; AID 2797;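 active = activation above the mean activation of all tested compounds plus 3 SD, per screening run, cut at about 20% in these data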;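 note: signal is peak over basal fluorescence ratio across a 100 second FLIPR read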
# OXTR potentiator = potentiators of human oxytocin receptor | AID 2445 | activation, % at 3 µM | 320,000 compounds, 0.061% hits | CHO-OTR cells, Fluo-8 calcium fluorescence, potentiator mode; 0% = oxytocin EC15, 100% = EC100;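 active = activation above that plate's cutoff, the mean activation of tested compounds plus 3 SD, cut at about 6.6% in these data, passing the limit was not always enough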
#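 Assay system: CHO-OTR cells, human receptor / Also added: oxytocin at about EC15, sub-maximal agonist stimulus / Dosing: single dose, 3.0 µM nominal final compound concentration / Incubation: 6 min pre-incubation, 100 s read / Technique: Fluo-8 calcium dye fluorescence / Read-out: % activation vs EC15 and EC100 oxytocin / Benchmarks: EC15 oxytocin low, 75 nM oxytocin high / Replicates: singlicate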
# TAAR1 antagonist = antagonists of human TAAR1; 360,000 compounds, 1.5% hits; inhibition, % at 3 µM; CHO RD-HGA16 TAAR1, Fluo-8 calcium fluorescence, antagonist;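 active = inhibition above a per-plate cutoff, the mean inhibition of test compounds on that plate plus 3 SD, cut at about 49% in these data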
#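 Material: CHO RD-HGA16 cells bearing hTAAR1; compound dosing: one-point dosing, 3 µM nominal final; schedule: dye loading 75 min at 37 °C, then 30 min room temperature; measured by: calcium fluorescence with Fluo-8; control set: vehicle and agonist controls; replication: n of 1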
# TAAR1 agonist = human TAAR1 agonism; Q96RJ0; CHO RD-HGA16 TAAR1, Fluo-8 calcium fluorescence; vehicle wells 0%, saturating PEA agonist 100%; activation, % at 3 µM; 360,000 compounds, 0.99% hits;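 active = activation above the mean activation of all test compounds in the run plus 3 SD, cut at about 38% in these data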
#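 System: CHO RD-HGA16 cells carrying human TAAR1 plus Gα16; Incubation: 17-24 h seeding, 75 min 37 °C dye, 30 min RT; Measured by: Fluo-8 fluorescence, 5 s baseline then 140 s kinetic read; Control set: DMSO and PEA EC100; Replication: single well for each compound.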
# TAAR1 ag conf = confirmation of human TAAR1 agonists; AID 651783; shares compounds with TAAR1 agonist; activation, % at 3 µM; 2,400 compounds, 82% hits; CHO RD-HGA16 TAAR1, Fluo-8 calcium fluorescence; scaled: DMSO 0%, maximal phenethylamine 100%;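 active = activation above a cutoff set at the run's mean compound activation plus 3 SD, cut at about 39% in these data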
# Ga16 ag counter = nonselective agonism, TAAR1 counter-screen; shares compounds with TAAR1 agonist; CHO-Ga16 parental, Fluo-8 calcium fluorescence; normalized to maximal ATP response, DMSO zero; activation, % at 3 µM; 2,400 compounds, 50% hits; AID 651787;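 active = activation above the run cutoff, the mean activation over all tested wells plus 3 SD, cut at about 12% in these data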
# TAAR1 desensitize = human TAAR1 agonist that also desensitizes the receptor | shares compounds with TAAR1 agonist | CHO RD-HGA16 hTAAR1, Fluo-8 calcium, beta-PEA response inhibition | inhibition, % at 3 µM | 2,400 compounds, 46% hits | AID 651951;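 active = inhibition above the run cutoff, the mean inhibition of all test compounds plus 3 SD, cut at about 49% in these data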;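 note: beta-PEA stimulus applied at its EC80; loss of beta-PEA calcium signal after compound pretreatment read as receptor desensitization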
# Ga16 nonsel ant = nonselective Ga16 antagonism, counter-screen. shares compounds with TAAR1 agonist. CHO-Ga16 ATP-induced calcium, Fluo-8 fluorescence. inhibition, % at 3 µM. 2,400 compounds, 39% hits. AID 651952;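 active = inhibition above the plate's mean compound inhibition plus 3 SD, computed per plate, cut at about 22% in these data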
# A number is an active result; n = inactive; x = not tested or not shown.
SMILES,OXTR agonist,V1aR counter,OXTR potentiator,TAAR1 antagonist,TAAR1 agonist,TAAR1 ag conf,Ga16 ag counter,TAAR1 desensitize,Ga16 nonsel ant
CCc1noc(C)c1C(=O)Nc1cc(S(=O)(=O)N(CC)CC)ccc1N1CCOCC1,n,n,n,n,n,x,x,x,x
Cc1cc(C)c2cc3c(N)c(C(=O)N4CCc5ccccc5C4)sc3nc2c1,n,n,n,n,78.0,55.8,12.3,n,39.4
COc1ccc(Cc2nnc(SCC(=O)N3CCc4ccccc4C3)o2)cc1,n,n,n,n,55,75,n,n,n
CCOC(=O)[C@@H]1[C@H]2COc3cc(OC)ccc3[C@H]2N2C(=O)N(c3cccc(F)c3)C(=O)[C@]12C,n,n,n,n,n,x,x,x,x
Cc1cc(N2CCCC2)c(F)cc1/C=C\[N+](=O)[O-],x,x,x,81.4,192.9,61.4,68.1,59.8,70.1
CC(C)CCN1C(=O)c2ccccc2C1c1nnnn1Cc1ccccc1 (configuration not stated),x,x,x,n,n,x,x,x,x
COc1ccc2cc(CN(CCc3ccccc3)Cc3nnnn3Cc3ccco3)c(=O)[nH]c2c1,n,n,n,49,80,46,n,49,27
COC(=O)C1=C(C)N(Cc2cccc(C(F)(F)F)c2)C(=NCc2cc(OC)c(OC)c(OC)c2)NC1c1ccc(F)cc1 (configuration not stated),x,x,x,52,60,n,16,n,30
COC(=O)C1=C(C)N(Cc2cccc(C(F)(F)F)c2)C(=NCc2ccc3c(c2)OCO3)NC1c1cccc(F)c1 (configuration not stated),x,x,x,58,65,58,20,68,43
O=C(CS(=O)(=O)c1ccc(Cl)cc1)Nc1nccs1,x,x,x,n,n,x,x,x,x
CCCCN1Cc2ccccc2Oc2cc(Br)ccc2S1(=O)=O,x,x,x,n,49,69,55,n,n
CN1CCN(C2=Cc3cc(Cl)ccc3Sc3cc(F)ccc32)CC1,n,n,n,n,67,89,46,70,45
N#Cc1ccc(CSc2nnc(NC(=O)C3CC(=O)N(c4ccc5c(c4)OCCO5)C3)s2)cc1 (configuration not stated),n,n,n,x,x,x,x,x,x
COc1ccc(Cl)cc1-c1cc(C(=O)Nc2ccc(Br)cc2)[nH]n1,x,x,x,n,n,x,x,x,x
O=C(OCC(=O)N(CCc1ccccc1)Cc1ccccc1)c1ccccc1O,n,n,n,n,n,x,x,x,x
Cc1ccc(S(=O)(=O)c2nc(S(=O)(=O)c3ccc(C)cc3)c(N3CCN(CCO)CC3)s2)cc1,n,n,n,n,n,x,x,x,x
Cc1ccc(/C=N/NC(=O)c2c(C)nc3ccc(Cl)cn23)cc1,x,x,x,n,n,x,x,x,x
N=C1/C(=C\c2coc3ccccc3c2=O)C(=O)N=C2SC=CN12,116,84,n,60,148,110,118,75,75
Cn1c(CSCc2ccccc2)n[nH]c1=S,n,n,n,n,n,x,x,x,x
O=C(Nc1cccc2ccccc12)N1CCc2ccccc2C1,n,n,n,74,77,78,n,65,n
COc1ccc(C(=O)Nc2ccc3nc(C)sc3c2)cc1S(=O)(=O)N1CCOCC1,x,x,x,n,n,x,x,x,x
Fc1ccc(-c2cn3cc(C(F)(F)F)cc(Cl)c3n2)cc1,n,n,n,n,n,x,x,x,x
Cn1c(=O)cc(Nc2ccc(Cl)cc2)[nH]c1=O,n,n,n,n,48.5,66.9,n,n,n
N=c1c2c(-c3ccccc3)c(-c3ccccc3)n(Cc3ccco3)c2ncn1CCCn1ccnc1,n,n,n,n,n,x,x,x,x
